This note sets out measurements from PubChem BioAssay.

Activity calls are given as the source filed them.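 Rule for the calls, unless noted: active = visually confirmed hit in the image check and inhibition above 20%; inconclusive = visually confirmed hit but inhibition not above 20%; inactive = no visual hit in the image check.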

A short description of assay [1]: inhibitors of TNFa-induced NFkB p65 translocation, primary screen, imaging, HUVEC, MLSMR starter and 10KST1 sets (AID 438;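 active = inhibition above 20% together with a positive visual image hit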;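 note: compound added about 3h40 before a 20 min TNFalpha stimulation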;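 for inhibition: signal is the nuclear over cytoplasmic p65 intensity ratio per well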). Conditions: HUVEC TNFa-induced p65 nuclear translocation; cell count: measured here: nuclei count (cytotoxicity indicator), at 2.08 µM; inhibition: at 2 µM, stronger effect = higher value, 0% TNFa-plus-vehicle, 100% no-TNFa wells.
Assay [2] is described as follows: inhibitors of E-selectin induction by TNFa, primary screen, imaging, HUVEC, immunofluorescence, MLSMR starter and 10KST1 sets (AID 487).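 For inhibition: signal is fraction of cell area covered by stained E-selectin grains.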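 For nuclei count: 100% = median nuclei count of all wells on the same plate.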 Conditions: HUVEC TNFalpha-induced E-selectin immunofluorescence imaging, at 2 µM; inhibition: stronger effect = higher value; nuclei count: measured here: cell number, toxicity.
Assay [3] in a line: DUSP6 inhibitors restoring Erk phosphorylation by chemical complementation, primary imaging in DUSP6-transfected HeLa (AID 609;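 active = compounds giving at least 50% inhibition in the cell-based MKP-3 phosphatase rescue imaging test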;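 for inhibition: phospho-Erk level distribution per well compared with pooled transfected vehicle control wells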). The following applies: HeLa MKP-3 transfected, phospho-Erk imaging KS statistic, at 10 µM, cells stimulated with TPA for 15 min.
Assay [4] has as its target Dual specificity protein phosphatase 6 (Homo sapiens) (UniProt Q16828). The assay is described as above. Conditions: HeLa MKP-3 transfected, phospho-Erk imaging KS statistic; at 10 µM; stronger effect = higher value; cells stimulated with TPA for 15 min.
Assay [5] concerns the target Voltage-gated potassium channel subunit beta-2 (Rattus norvegicus) (UniProt P62483). Briefly: KvBeta enzyme negative modulators, primary screen, biochemical, NADPH fluorescence (AID 622;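 active = fluorescence slope higher than the sample average by over 3 SD, cut at about -0.22 in these data, passing the limit was not always enough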;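 note: slope of raw intensity against log time taken from 70 to 1610 s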). Conditions: recombinant KvBeta, 4-cyanobenzaldehyde reduction, at 10 µM, stronger effect = higher value.
The target is the same in assay [6]. Briefly: KvBeta positive modulators, primary screen, biochemical, NADPH fluorescence (AID 623;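 active = NADPH fluorescence slope more negative than the mean of all samples by about 3 SD, 99.7% confidence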;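 note: fluorescence intensity change per second fitted from 20 to 320 s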). Conditions: Recombinant KvBeta, NADPH fluorescence decrease slope, 10 min; at 10 µM; stronger effect = lower value.
Assay [7] has as its target Muscarinic acetylcholine receptor M4 (Homo sapiens) (UniProt P08173). The experiment in a line: compounds altering M4/GIRK thallium flux, either direction, primary screen, M4 allosteric agonist project, cell-based, HEK293 M4/GIRK, BTC-AM (AID 625;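 active = fluorescence slope after compound addition differing from the mean of all tested samples at 99.7% confidence, mostly higher but some lower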;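 note: thallium influx through GIRK channels coupled to M4 in HEK293 cells with BTC-AM dye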). Conditions: at 10 µM, actives lie on both sides. The essentials: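 Material: M4/GIRK1/GIRK2 stable HEK293 cell line. Medium: pH 7.3 thallium assay buffer. Dosing: single compound concentration, 10 µM final. Schedule: 1 h dye loading, 2 min kinetic read. Measured by: kinetic fluorescence with BTC-AM dye. Read-out: post-addition slope, 15–24 s, of baseline-normalized fluorescence. Benchmarks: carbachol and DMSO controls.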

Assay [8] can be described thus: inhibitors of larval lipid processing in zebrafish, primary screen, whole organism, PED6 fluorescence, gall bladder and intestine (AID 686;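 active = a full or partial loss of lipid-probe fluorescence in the fish gall bladder, intestine or both, judged by eye; inactive = no fluorescence loss, or compound toxic to the fish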;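 note: larvae 5 to 7 days old with five fish per well; signal comes from phospholipase A2 cleavage of quenched PED6 carried via bile; overnight exposure to compound and PED6 before scoring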). Conditions: Zebrafish larvae PED6 lipid processing, fluorescence scoring; screened at 20 µM (by protocol). Summed up:
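System: live zebrafish larvae aged 5-7 days, whole organism; measure: graded gall bladder and intestinal fluorescence inhibition per well; incubation: overnight exposure; reagent: ingested quenched lipid PED6 at 100 nM; signal: By-eye fluorescence microscopy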

Assay [9] in a line: inhibitors of Chlamydomonas gravitaxis, primary screen, whole organism, Chlamydomonas reinhardtii, WT vs cilia-less mutant, absorbance, 96-well (AID 463189;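 active = inhibition at or above 50% relative to wild type and mutant plate controls; inactive = inhibition below 50%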;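 note: 0% = wild type cc124 cells in DMSO and 100% = ciliumless bld1 mutant cells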). The following applies: OD600 absorbance, 2 days, at 10 µM, stronger effect = higher value.
[10] abbreviates: measured here: cell density z-score.
Where [11] appears, read: measured here: nuclear c-Myc green intensity z-score.
Setting [12] is: measured here: nuclear pErk red intensity z-score, stronger effect = higher value.

Muscarinic acetylcholine receptor M4 (Homo sapiens), sequence (P08173 whole entry, looked up): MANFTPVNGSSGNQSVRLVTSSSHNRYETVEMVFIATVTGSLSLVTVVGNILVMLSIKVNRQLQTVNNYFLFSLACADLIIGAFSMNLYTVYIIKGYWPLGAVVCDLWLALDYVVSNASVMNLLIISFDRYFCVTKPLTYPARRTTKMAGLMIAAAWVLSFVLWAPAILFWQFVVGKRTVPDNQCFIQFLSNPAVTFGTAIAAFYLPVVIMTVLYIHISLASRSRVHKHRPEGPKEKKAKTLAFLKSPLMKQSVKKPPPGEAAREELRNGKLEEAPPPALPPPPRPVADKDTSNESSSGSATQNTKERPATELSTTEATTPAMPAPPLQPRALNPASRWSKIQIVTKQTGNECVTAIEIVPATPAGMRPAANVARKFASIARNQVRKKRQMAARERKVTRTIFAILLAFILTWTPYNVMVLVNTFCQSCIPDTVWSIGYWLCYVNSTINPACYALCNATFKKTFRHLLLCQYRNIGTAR
Dual specificity protein phosphatase 6 (Homo sapiens), sequence (Q16828 whole entry, looked up): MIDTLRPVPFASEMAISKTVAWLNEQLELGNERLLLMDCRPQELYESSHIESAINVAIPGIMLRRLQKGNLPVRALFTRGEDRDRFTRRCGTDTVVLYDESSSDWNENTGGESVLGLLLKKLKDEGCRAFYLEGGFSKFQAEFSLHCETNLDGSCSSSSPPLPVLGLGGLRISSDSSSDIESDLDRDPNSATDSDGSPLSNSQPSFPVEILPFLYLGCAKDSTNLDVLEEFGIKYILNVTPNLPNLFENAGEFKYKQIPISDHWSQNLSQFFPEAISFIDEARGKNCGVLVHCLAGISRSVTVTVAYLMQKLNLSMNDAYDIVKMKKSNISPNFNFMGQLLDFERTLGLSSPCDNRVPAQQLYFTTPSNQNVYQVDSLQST
Voltage-gated potassium channel subunit beta-2 (Rattus norvegicus), sequence (P62483 whole entry, looked up): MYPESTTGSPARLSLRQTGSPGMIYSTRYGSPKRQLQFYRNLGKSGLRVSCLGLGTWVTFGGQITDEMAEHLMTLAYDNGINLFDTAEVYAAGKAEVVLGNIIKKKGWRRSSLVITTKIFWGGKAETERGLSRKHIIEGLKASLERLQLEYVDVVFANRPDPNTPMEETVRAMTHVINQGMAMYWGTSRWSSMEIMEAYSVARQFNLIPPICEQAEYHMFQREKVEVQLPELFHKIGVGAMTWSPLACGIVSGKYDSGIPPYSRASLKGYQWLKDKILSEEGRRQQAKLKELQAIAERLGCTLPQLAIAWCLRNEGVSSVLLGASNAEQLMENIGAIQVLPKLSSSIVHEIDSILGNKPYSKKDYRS

`COCc1[nH]nc2c1C(c1ccc(OC)cc1)C(C#N)=C(N)O2` (centres undefined): in assay [1], the cell count was 664. In addition, the inhibition was -8.1% (inactive) in [1], 0.4% (inactive) in [2], -4.27% (inactive) in assay [4] and 0.628% (inactive) in [9]. This molecule had a nuclei count in [2] of 142%. For the same molecule, the z-score in assay [3] (setting [10]) is -1.64; in assay [3] (setting [11]) it was 0.0391; in assay [3] (setting [12]), -2.4. The fluorescence slope was -0.477 (inactive) in assay [5] and 0.006 (inactive) in [7]. In addition, the NADPH fluorescence slope in assay [6] was -6e-05 (inactive). In addition, the result in assay [8] was inactive.

As for `CN1CCN(Cc2c(O)c(Cl)cc3c(-c4ccccc4)cc(=O)oc23)CC1`, the cell count in assay [1] is 601. Also, the inhibition in assay [1] is -8.3% (inactive); in [2], -38.4% (inactive); in [4] it was 2.46% (inactive); in [9], 10.5% (inactive). In [2], this molecule displayed a nuclei count of 108%. Moreover, the z-score in assay [3] (setting [10]) was -0.109; in assay [3] (setting [11]) it was -0.251; in assay [3] (setting [12]), -0.155. The fluorescence slope in [5] was -0.232 (inactive); in assay [7], 0.00592 (inactive). Also, the NADPH fluorescence slope in assay [6] is -2.2e-05 (inactive). Further, the result in assay [8] was inactive.

`C=CCN(C(=O)CCC(=O)O)C1CC(=O)N(c2ccc(OC)cc2)C1=O` (centres undefined): the cell count in assay [1] amounted to 549. The inhibition in assay [1] is 0.4% (inactive); in [2], 17.4% (inactive); in assay [4], 14.7% (inactive); in assay [9], -19.1% (inactive). Moreover, the nuclei count in assay [2] was determined as 97.5%. Also, the z-score in assay [3] (setting [10]) is 1.91; in assay [3] (setting [11]) it was 0.0386; in assay [3] (setting [12]) it was -1.01. Moreover, the fluorescence slope is -0.482 (inactive) in assay [5] and 0.005 (inactive) in [7]. Also, the NADPH fluorescence slope in assay [6] is -3.4e-05 (inactive). Besides, in assay [8], the call was inactive.

Regarding `Cc1ccc2[nH]c3c(c2c1)CN(C(=O)CN1CC(C)OC(C)C1)CC3` (centres undefined), in assay [1], the cell count amounted to 409. For the same molecule, the inhibition in assay [1] was -6.9% (inactive); in assay [2], -299% (inactive); in assay [4] it was 3.42% (inactive); in [9], 26.6% (inactive). The same molecule returned a nuclei count in [2] of 169%. For the same molecule, the z-score was 1.01 in assay [3] (setting [10]), 0.157 in assay [3] (setting [11]) and -0.0941 in [3] (setting [12]). Moreover, the fluorescence slope in [5] is -0.466 (inactive); in assay [7] it was 0.00334 (inactive). In addition, the NADPH fluorescence slope in [6] was -0.000107 (inactive). Also, the molecule was classed as inactive in [8].

`CN1Cc2c(N3CCOCC3)nc(SCc3ccccc3)c(C#N)c2CC1(C)C`: the cell count in assay [1] came out at 524. Also, the inhibition was -3.1% (inactive) in [1], -101% (inactive) in assay [2], -0.584% (inactive) in [4] and 17.9% (inactive) in [9]. In assay [2], this molecule returned a nuclei count of 134%. Besides, the z-score is -1.78 in [3] (setting [10]), -0.223 in [3] (setting [11]) and -1.03 in [3] (setting [12]). Moreover, the results for the fluorescence slope in assay [5] and in assay [7] were -0.496 (inactive) and 0.00495 (inactive), respectively. Moreover, the NADPH fluorescence slope in assay [6] was -7.5e-06 (inactive). Moreover, the molecule was called inactive in [8].

As for `COCCNc1ncnc2c1cnn2-c1ccc(Cl)cc1`, in [1], the cell count worked out at 534. Moreover, the inhibition in [1] is -25.3% (inactive); in assay [2] it was 11.8% (inactive); in assay [4], 23.4% (inactive); in assay [9] it was 6.55% (inactive). The molecule further yielded a nuclei count in [2] of 184%. For the same molecule, the figures for the z-score in [3] (setting [10]), in assay [3] (setting [11]) and in assay [3] (setting [12]) were 1.76, -0.928 and -0.638, respectively. For the same molecule, the fluorescence slope in assay [5] is -0.429 (inactive); in assay [7] it was 0.00652 (inactive). Further, the NADPH fluorescence slope in [6] is -5.8e-05 (inactive). In addition, the call in assay [8] was inactive.

Consider `OC1(C2(O)CC(c3ccccc3)ON2)CCCCC1` (centres undefined), for which the cell count in assay [1] was found to be 713. The inhibition in assay [1] was 6.2% (inactive); in [2], -8.5% (inactive); in assay [4] it was -5.81% (inactive); in assay [9], 0.004% (inactive). In [2], this molecule gave a nuclei count of 141%. The values for the z-score in assay [3] (setting [10]), in assay [3] (setting [11]) and in assay [3] (setting [12]) were 0.0893, 0.138 and -1.51, respectively. In addition, the fluorescence slope in assay [5] was -0.444 (inactive); in assay [7], 0.00531 (inactive). The NADPH fluorescence slope in assay [6] was -3.6e-05 (inactive). Further, in assay [8], the outcome was inactive.

For `COc1cccc(OC)c1C(=O)Nc1nc2ccc(S(C)(=O)=O)cc2s1`, the cell count in assay [1] was determined as 388. For the same molecule, the inhibition was -2.4% (inactive) in [1], -8.7% (inactive) in [2], 6.04% (inactive) in assay [4] and 19.4% (inactive) in assay [9]. The nuclei count in assay [2] was 109%. In addition, the values for the z-score in assay [3] (setting [10]), in assay [3] (setting [11]) and in assay [3] (setting [12]) were 0.854, 0.658 and -1.02, respectively. The figures for the fluorescence slope in [5] and in assay [7] were -0.409 (inactive) and 0.00408 (inactive), respectively. The NADPH fluorescence slope in assay [6] was -1e-05 (inactive). Besides, the molecule was classed as inactive in assay [8].

As for `CC(NC(=O)Nc1nnc(C(F)(F)F)s1)(C(F)(F)F)C(F)(F)F`, in [1], the cell count came to 640. In addition, the inhibition in [1] is 3.6% (inactive); in assay [2] it was -157% (inactive); in [4] it was 1.63% (inactive); in assay [9], 1.97% (inactive). Also, the nuclei count in assay [2] came out at 149%. Besides, the figures for the z-score in [3] (setting [10]), in assay [3] (setting [11]) and in assay [3] (setting [12]) were -0.473, 0.624 and 0.273, respectively. Also, the fluorescence slope is -0.465 (inactive) in assay [5] and 0.00252 (inactive) in assay [7]. In assay [6], the NADPH fluorescence slope was -5.5e-05 (inactive). Moreover, the outcome in assay [8] was “inactive; toxic”.

`O=c1oc2c(CN3CCCCC3)c(O)ccc2c2c1CCCCC2`: the cell count in [1] is 566. In addition, the inhibition is -6.1% (inactive) in assay [1], 34% (inactive) in assay [2], 14.4% (inactive) in assay [4] and 3.57% (inactive) in assay [9]. The same molecule registered a nuclei count in assay [2] of 168%. The values for the z-score in assay [3] (setting [10]), in assay [3] (setting [11]) and in assay [3] (setting [12]) were 1.43, -1.18 and -0.137, respectively. Besides, the fluorescence slope in [5] is -0.00573 (inactive); in [7] it was 0.00521 (inactive). Further, in assay [6], the NADPH fluorescence slope is 8.5e-07 (inactive). In addition, the outcome in assay [8] was inactive.

As to `Cc1cc2c(c(=O)n1Cc1ccccn1)C(c1ccc3c(c1)OCO3)C(C#N)=C(N)O2` (centres undefined), the cell count in assay [1] is 692. Besides, the inhibition is -7.3% (inactive) in assay [1], -44.9% (inactive) in [2], -2.91% (inactive) in assay [4] and 11.3% (inactive) in assay [9]. In assay [2], this molecule displayed a nuclei count of 183%. Besides, the z-score in [3] (setting [10]) was found to be 0.057; in assay [3] (setting [11]), 2.34; in [3] (setting [12]), 0.285. Also, the fluorescence slope is -0.451 (inactive) in assay [5] and 0.00525 (inactive) in [7]. Besides, the NADPH fluorescence slope in [6] is -5.4e-05 (inactive). The molecule was called inactive in assay [8].

With `COC(=O)CC1=C(C(=O)OC)C(c2cccc(OCC(N)=O)c2)C(C#N)=C(N)O1` (centres undefined), in assay [1], the cell count is 723. Further, the inhibition in [1] is -1% (inactive); in assay [2], -67.7% (inactive); in assay [4], 27.5% (inactive); in assay [9], 12% (inactive). In addition, the nuclei count in [2] worked out at 186%. The z-score in [3] (setting [10]) is -1.4; in assay [3] (setting [11]), 0.109; in [3] (setting [12]), 1.84. For the same molecule, the values for the fluorescence slope in assay [5] and in [7] were -0.432 (inactive) and 0.00612 (inactive), respectively. In addition, in assay [6], the NADPH fluorescence slope is -7e-05 (inactive). In [8], the molecule was called inactive.

As to `COc1cc(C)nc(Nc2nc(C)c(C(C)=O)s2)n1`, the cell count in [1] turned out to be 393. The inhibition was 0% (inactive) in assay [1], -89% (inactive) in assay [2], 43.2% (inactive) in assay [4] and 46.4% (inactive) in assay [9]. In addition, in assay [2], the nuclei count is 125%. Also, the z-score in assay [3] (setting [10]) is 1.97; in assay [3] (setting [11]), -1.71; in assay [3] (setting [12]) it was -0.786. Besides, the fluorescence slope is -0.456 (inactive) in [5] and 0.00495 (inactive) in assay [7]. For the same molecule, in [6], the NADPH fluorescence slope was -8.3e-05 (inactive). Besides, the molecule was classed as inactive in assay [8].

By inhibition is commonly meant the drop in the measured response relative to a control, in per cent.
